Test results: ChEMBL document CHEMBL4196108, “5-Aroylindoles Act as Selective Histone Deacetylase 6 Inhibitors Ameliorating Alzheimer's Disease Phenotypes” (J Med Chem, 2018)
Activity calls are given as the source filed them. No cut-off for these calls is given here.

How the values were obtained:
Homo sapiens [1] = organism: Homo sapiens; assay: Selectivity index, ratio of IC50 for human HDAC2 to IC50 for human HDAC6
Homo sapiens [2] = organism: Homo sapiens; assay: Selectivity index, ratio of IC50 for human HDAC1 to IC50 for human HDAC6
Histone deacetylase 8 = biological target: T1, Histone deacetylase 8 (Homo sapiens, UniProt Q9BY41); assay: Inhibition of human HDAC8 using RHKAcKAc peptide as substrate
T1 sequence (Q9BY41 whole entry): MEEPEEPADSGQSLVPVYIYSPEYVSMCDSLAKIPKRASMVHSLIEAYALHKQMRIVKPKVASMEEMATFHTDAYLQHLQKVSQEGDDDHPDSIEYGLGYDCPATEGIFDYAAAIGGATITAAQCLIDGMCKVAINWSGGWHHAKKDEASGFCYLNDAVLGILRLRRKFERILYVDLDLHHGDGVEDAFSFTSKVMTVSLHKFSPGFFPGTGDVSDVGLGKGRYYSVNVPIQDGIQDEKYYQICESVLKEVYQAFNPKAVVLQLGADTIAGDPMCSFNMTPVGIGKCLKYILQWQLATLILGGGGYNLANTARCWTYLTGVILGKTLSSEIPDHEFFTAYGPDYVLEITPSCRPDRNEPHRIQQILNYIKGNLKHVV

Homo sapiens [3] = organism: Homo sapiens; assay: Selectivity index, ratio of IC50 for human HDAC3 to IC50 for human HDAC6
Homo sapiens [4] = organism: Homo sapiens; assay: Selectivity index, ratio of IC50 for human HDAC8 to IC50 for human HDAC6
Histone deacetylase 2 = Histone deacetylase 2 (Homo sapiens, UniProt Q92769); assay: Inhibition of human HDAC2 using RHKKAc peptide as substrate
Sequence of Histone deacetylase 2 (Q92769 whole entry): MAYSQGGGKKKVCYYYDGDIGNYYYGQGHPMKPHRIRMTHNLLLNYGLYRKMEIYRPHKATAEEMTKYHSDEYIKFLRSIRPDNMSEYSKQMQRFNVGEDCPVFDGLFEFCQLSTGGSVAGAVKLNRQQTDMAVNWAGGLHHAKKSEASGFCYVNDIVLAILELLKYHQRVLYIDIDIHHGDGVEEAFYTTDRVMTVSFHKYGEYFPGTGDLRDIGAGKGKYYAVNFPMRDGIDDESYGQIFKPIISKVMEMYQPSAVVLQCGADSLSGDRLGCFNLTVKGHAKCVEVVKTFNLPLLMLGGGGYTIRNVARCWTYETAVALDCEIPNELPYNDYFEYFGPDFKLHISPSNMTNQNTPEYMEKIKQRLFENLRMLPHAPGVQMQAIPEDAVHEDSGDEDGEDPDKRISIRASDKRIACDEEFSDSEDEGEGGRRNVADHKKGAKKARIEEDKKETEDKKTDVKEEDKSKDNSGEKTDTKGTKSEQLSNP

Homo sapiens [5] = organism: Homo sapiens; assay: Selectivity index, ratio of IC50 for human HDAC10 to IC50 for human HDAC6
[6] = biological target: T2, Protein deacetylase HDAC6 (Homo sapiens, UniProt Q9UBN7); assay: Inhibition of human HDAC6 using RHKKAc peptide as substrate
T2 sequence (Q9UBN7 whole entry): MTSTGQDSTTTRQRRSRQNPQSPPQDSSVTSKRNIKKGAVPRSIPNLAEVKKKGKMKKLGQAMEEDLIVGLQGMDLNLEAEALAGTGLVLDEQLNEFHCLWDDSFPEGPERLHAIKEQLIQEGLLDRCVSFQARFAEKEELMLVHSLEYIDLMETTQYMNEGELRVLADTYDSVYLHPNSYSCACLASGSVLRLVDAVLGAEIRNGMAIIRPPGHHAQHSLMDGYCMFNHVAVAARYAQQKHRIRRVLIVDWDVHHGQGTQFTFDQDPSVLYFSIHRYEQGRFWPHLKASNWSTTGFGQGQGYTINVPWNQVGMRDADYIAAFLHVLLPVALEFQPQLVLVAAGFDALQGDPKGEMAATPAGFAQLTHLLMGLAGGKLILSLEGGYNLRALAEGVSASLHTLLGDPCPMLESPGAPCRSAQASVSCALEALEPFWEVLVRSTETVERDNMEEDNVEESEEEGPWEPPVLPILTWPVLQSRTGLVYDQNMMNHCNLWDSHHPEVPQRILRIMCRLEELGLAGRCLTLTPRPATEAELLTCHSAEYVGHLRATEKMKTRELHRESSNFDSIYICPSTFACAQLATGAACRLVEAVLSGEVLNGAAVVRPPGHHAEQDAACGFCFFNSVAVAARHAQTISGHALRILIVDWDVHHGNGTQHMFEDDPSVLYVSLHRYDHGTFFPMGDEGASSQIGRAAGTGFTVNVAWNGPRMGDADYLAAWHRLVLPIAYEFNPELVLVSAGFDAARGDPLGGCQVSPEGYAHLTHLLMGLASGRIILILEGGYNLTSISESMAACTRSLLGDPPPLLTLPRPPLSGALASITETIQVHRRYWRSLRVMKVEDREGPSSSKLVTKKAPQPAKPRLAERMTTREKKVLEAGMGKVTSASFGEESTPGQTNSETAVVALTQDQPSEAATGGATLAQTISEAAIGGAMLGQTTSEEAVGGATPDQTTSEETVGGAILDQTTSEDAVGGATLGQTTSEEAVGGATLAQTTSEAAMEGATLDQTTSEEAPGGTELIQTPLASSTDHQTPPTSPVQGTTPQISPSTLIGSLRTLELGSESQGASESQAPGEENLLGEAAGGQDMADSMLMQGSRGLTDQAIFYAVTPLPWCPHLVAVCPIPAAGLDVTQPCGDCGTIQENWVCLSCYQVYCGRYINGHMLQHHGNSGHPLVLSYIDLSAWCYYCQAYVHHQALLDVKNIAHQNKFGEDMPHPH

Histone deacetylase 1 = Histone deacetylase 1 (Homo sapiens, UniProt Q13547); assay: Inhibition of human HDAC1 using RHKKAc peptide as substrate
Sequence of Histone deacetylase 1 (Q13547 whole entry): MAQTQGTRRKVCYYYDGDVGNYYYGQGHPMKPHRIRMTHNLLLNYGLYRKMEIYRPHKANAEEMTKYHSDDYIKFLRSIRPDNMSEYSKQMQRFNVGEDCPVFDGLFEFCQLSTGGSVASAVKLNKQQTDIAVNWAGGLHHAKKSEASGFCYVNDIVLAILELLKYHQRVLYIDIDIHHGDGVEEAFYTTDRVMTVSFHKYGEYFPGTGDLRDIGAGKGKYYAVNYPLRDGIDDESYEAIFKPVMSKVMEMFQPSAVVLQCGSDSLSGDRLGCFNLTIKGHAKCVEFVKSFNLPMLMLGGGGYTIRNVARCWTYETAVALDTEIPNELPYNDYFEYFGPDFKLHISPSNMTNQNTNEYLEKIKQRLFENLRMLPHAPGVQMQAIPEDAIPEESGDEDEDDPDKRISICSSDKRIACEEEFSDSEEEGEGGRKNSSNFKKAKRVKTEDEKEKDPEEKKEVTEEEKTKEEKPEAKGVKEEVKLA

Histone deacetylase 3 = Histone deacetylase 3 (Homo sapiens, UniProt O15379)
Sequence of Histone deacetylase 3 (O15379 whole entry): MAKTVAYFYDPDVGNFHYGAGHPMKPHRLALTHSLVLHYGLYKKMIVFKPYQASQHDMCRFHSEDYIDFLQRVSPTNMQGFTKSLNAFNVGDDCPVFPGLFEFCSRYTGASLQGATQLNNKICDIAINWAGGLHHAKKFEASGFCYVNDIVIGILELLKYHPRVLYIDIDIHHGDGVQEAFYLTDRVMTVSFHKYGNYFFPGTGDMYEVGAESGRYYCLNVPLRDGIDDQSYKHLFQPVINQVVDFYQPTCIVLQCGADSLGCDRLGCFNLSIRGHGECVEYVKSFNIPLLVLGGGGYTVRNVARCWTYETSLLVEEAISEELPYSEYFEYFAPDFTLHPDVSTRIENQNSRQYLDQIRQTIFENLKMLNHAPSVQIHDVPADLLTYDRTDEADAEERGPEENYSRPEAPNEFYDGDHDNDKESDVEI

[7] = biological target: T3, Polyamine deacetylase HDAC10 (Homo sapiens, UniProt Q969S8); assay: Inhibition of human HDAC10 using RHKKAc peptide as substrate
T3 sequence (Q969S8 whole entry): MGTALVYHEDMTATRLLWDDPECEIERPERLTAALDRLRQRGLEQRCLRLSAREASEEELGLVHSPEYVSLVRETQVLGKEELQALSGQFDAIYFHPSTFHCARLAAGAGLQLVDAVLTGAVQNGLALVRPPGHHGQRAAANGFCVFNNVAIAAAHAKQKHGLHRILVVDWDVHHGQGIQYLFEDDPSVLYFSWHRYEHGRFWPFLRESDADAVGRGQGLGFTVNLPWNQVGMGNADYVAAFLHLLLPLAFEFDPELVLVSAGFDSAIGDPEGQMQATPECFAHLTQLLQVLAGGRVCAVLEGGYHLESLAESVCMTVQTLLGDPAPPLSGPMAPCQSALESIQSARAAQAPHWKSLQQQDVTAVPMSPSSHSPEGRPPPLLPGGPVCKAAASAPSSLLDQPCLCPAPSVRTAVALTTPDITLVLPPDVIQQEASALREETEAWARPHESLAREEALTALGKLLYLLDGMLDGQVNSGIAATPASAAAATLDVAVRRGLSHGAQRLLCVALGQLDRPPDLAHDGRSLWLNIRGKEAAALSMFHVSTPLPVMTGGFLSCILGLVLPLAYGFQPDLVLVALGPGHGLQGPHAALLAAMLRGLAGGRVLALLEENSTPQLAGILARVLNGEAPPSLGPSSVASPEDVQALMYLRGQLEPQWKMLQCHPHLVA

[8] = biological target: T4, Protein deacetylase HDAC6 (Homo sapiens) (UniProt Q9UBN7); assay: Inhibition of HDAC6 in human SH-SY5Y cells assessed as increase in acetylation of alpha-tubulin at 0.1 to 1 uM after 24 hrs by Western blot analysis; assay type: cell-based
T4 sequence (whole entry): T2 sequence (Q9UBN7 whole entry)
Method in brief: (§1)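 SH-SY5Y cells in MEM with 10% FBS at 37 °C, 5% CO2, treated 24 h at 0.1–1 µM. Lysates in HEPES/Triton buffer; 20 µg protein run on SDS-PAGE and immunoblotted for acetyl-α-tubulin, α-tubulin, acetyl-histone H3 and histone H3 with ECL detection.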

SH-SY5Y = assay: Inhibition of class 1 HDAC in human SH-SY5Y cells assessed as increase in acetylation of histone H3 at 0.1 to 1 uM after 24 hrs by Western blot analysis; assay type: cell-based; method in brief: as §1

| Compound | Ratio IC50 (Homo sapiens [1]) | Ratio IC50 (Homo sapiens [2]) | IC50 (Histone deacetylase 8) | Ratio IC50 (Homo sapiens [3]) | Ratio IC50 (Homo sapiens [4]) | IC50 (Histone deacetylase 2) | Ratio IC50 (Homo sapiens [5]) | IC50 [6] | IC50 (Histone deacetylase 1) | IC50 (Histone deacetylase 3) | IC50 [7] | inhibition [8] | inhibition (SH-SY5Y) |
| --- | --- | --- | --- | --- | --- | --- | --- | --- | --- | --- | --- | --- | --- |
| COc1ccc(C(=O)c2ccc3c(ccn3S(=O)(=O)c3cccc(/C=C/C(=O)NO)c3)c2)cc1 | 0.6 | 1.7 | 0.812 µM | 0.3 | 1.1 | 0.424 µM | 7.8 | 0.751 µM | 1.46 µM | 0.232 µM | 5.89 µM |  |  |
| COc1cc(C(=O)c2ccc3c(ccn3Cc3ccc(/C=C/C(=O)NO)cc3)c2)cc(OC)c1OC | 40.1 | 24.3 | 2.17 µM |  | 15.2 | 5.74 µM |  | 0.143 µM | 3.48 µM |  |  |  |  |
| COc1cc(C(=O)c2ccc3c(ccn3S(=O)(=O)c3ccc(/C=C/C(=O)NO)cc3)c2)cc(OC)c1OC | 11.9 | 8.8 | 5.34 µM | 1.02 | 5.5 | 11.6 µM | > 103 | 0.972 µM | 8.54 µM | 0.996 µM | > 100 µM |  |  |
| COc1ccc(C(=O)c2ccc3c(ccn3S(=O)(=O)c3ccc(/C=C/C(=O)NO)cc3)c2)cc1 | > 118 | 8.4 | 10 µM | 3.01 | 11.8 | > 100 µM | > 118 | 0.848 µM | 7.16 µM | 2.56 µM | > 100 µM |  |  |
| COc1ccc(C(=O)c2ccc3c(ccn3Cc3ccc(C(=O)NO)cc3)c2)cc1OC | 196 | 181 | 0.756 µM | 390 | 48.8 | 3.03 µM | 1220 | 0.0155 µM | 2.8 µM | 6.05 µM | 18.9 µM |  |  |
| COc1ccc(C(=O)c2ccc3c(ccn3S(=O)(=O)c3cccc(/C=C/C(=O)NO)c3)c2)cc1OC | 1.8 | 0.7 | 1.42 µM | 0.7 | 1.2 | 2.14 µM | 6.9 | 1.18 µM | 0.877 µM | 0.861 µM | 8.24 µM |  |  |
| O=C(CCCCCCNC(=O)c1cnc(N(c2ccccc2)c2ccccc2)nc1)NO |  |  |  |  |  |  |  |  |  |  |  | Active | Active |
| COc1cc(C(=O)c2ccc3c(ccn3Cc3ccc(C(=O)NO)cc3)c2)cc(OC)c1OC |  |  |  |  |  |  |  | 1.54 µM |  |  |  |  |  |

Now from value to molecule, other results behind:

| Ratio IC50 (Homo sapiens [1]) | Ratio IC50 (Homo sapiens [2]) | IC50 (Histone deacetylase 8) | Ratio IC50 (Homo sapiens [3]) | Ratio IC50 (Homo sapiens [4]) | IC50 (Histone deacetylase 2) | Ratio IC50 (Homo sapiens [5]) | IC50 [6] | IC50 (Histone deacetylase 1) | IC50 (Histone deacetylase 3) | IC50 [7] | inhibition [8] | Compound | inhibition (SH-SY5Y) |
| --- | --- | --- | --- | --- | --- | --- | --- | --- | --- | --- | --- | --- | --- |
| 18.1 | 13.3 | 2.81 µM | 19 | 26 | 1.95 µM | 65.3 | 0.108 µM | 1.44 µM | 2.05 µM | 7.05 µM |  | COc1ccc(C(=O)c2ccc3c(ccn3Cc3ccc(/C=C/C(=O)NO)cc3)c2)cc1 |  |
| 3.1 | 2.3 | 1.26 µM | > 178 | 2.2 | 1.77 µM | > 178 | 0.562 µM | 1.32 µM | > 100 µM | > 100 µM |  | COc1cc(C(=O)c2ccc3c(ccn3S(=O)(=O)c3cccc(/C=C/C(=O)NO)c3)c2)cc(OC)c1OC |  |
| 313 | 231 | 1.12 µM | 310 | 68.3 | 5.14 µM | 2920 | 0.0164 µM | 3.79 µM | 5.09 µM | 47.9 µM |  | COc1cccc(C(=O)c2ccc3c(ccn3Cc3ccc(C(=O)NO)cc3)c2)c1 |  |
| 2.6 | 0.5 | 4.48 µM | 0.3 | 1.6 | 7.27 µM | 3.3 | 2.75 µM | 1.42 µM | 0.891 µM | 9.1 µM |  | Cc1ccc(C(=O)c2ccc3c(ccn3S(=O)(=O)c3cccc(/C=C/C(=O)NO)c3)c2)cc1 |  |
| 609 | 262 | 1.49 µM | 329 | 125 | 7.25 µM | > 8400 | 0.0119 µM | 3.12 µM | 3.91 µM | > 100 µM |  | Cc1ccc(C(=O)c2ccc3c(ccn3Cc3ccc(C(=O)NO)cc3)c2)cc1 |  |
| 1.3 | 0.16 | 2.75 µM | 0.04 | 1.9 | 1.8 µM | 3.7 | 1.42 µM | 0.23 µM | 0.0596 µM | 5.24 µM |  | O=C(/C=C/c1cccc(S(=O)(=O)n2ccc3cc(C(=O)c4ccc(F)cc4)ccc32)c1)NO |  |
| 2.7 | 0.7 | 3.53 µM | 0.2 | 1.9 | 4.8 µM | 4.3 | 1.81 µM | 1.21 µM | 0.323 µM | 7.74 µM |  | COc1cccc(C(=O)c2ccc3c(ccn3S(=O)(=O)c3cccc(/C=C/C(=O)NO)c3)c2)c1 |  |
